Laboratory results: ChEMBL document CHEMBL4622923, “Discovery of 4-Phenylpiperidine-2-Carboxamide Analogues as Serotonin 5-HT2C Receptor-Positive Allosteric Modulators with Enhanced Drug-like Properties” (J Med Chem, 2020)

Key:
[1] = AUC (0 to infinity) in Sprague-Dawley rat at 10 mg/kg, iv; format: ADME, organism-based; set-up: dose 10 mg/kg, route intravenous, time infinity; conditions: in vivo
[2] = biological target: Alpha-2A adrenergic receptor (Homo sapiens) (UniProt P08913); assay: Displacement of [3H]-rauwolscine from human adrenergic alpha2A receptor transiently expressed in HEKT cell membranes at 10 uM incubated for 90 mins under dark condition by scintillation counting analysis relative to control
Alpha-2A adrenergic receptor (Homo sapiens), sequence (P08913 whole entry): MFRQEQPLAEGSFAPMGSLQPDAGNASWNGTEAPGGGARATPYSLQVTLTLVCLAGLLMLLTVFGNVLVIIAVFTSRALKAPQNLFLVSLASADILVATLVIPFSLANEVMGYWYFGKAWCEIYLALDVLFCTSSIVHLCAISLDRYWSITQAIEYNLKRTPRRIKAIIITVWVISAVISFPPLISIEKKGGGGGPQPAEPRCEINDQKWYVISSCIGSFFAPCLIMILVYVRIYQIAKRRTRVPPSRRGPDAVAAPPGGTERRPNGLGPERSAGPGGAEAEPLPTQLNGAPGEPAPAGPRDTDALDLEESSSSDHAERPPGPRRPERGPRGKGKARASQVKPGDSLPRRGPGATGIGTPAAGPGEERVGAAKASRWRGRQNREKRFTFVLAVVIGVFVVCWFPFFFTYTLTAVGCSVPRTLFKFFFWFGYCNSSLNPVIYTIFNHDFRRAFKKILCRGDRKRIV

[3] = Volume of distribution at steady state in Sprague-Dawley rat at 20 mg/kg, po; format: ADME, organism-based; conditions: in vivo
In short: (§1)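 Male Sprague-Dawley rats, 200–250 g, n = 3/group, randomly assigned; dosed 10 mg/kg iv or 20 mg/kg po in 10% DMSO:90% HP-β-CD. Retro-orbital blood sampled predose and 0.08 (iv only), 0.25, 0.5, 1, 2, 4, 8, 24 h. Noncompartmental analysis; Cmax read directly from plasma concentration–time plot; mean ± SEM.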

[4] = biological target: Alpha-2B adrenergic receptor (Homo sapiens) (UniProt P18089); assay: Displacement of [3H]-rauwolscine from human adrenergic alpha2B receptor transiently expressed in HEKT cell membranes at 10 uM incubated for 90 mins under dark condition by scintillation counting analysis relative to control
[5] = biological target: 5-hydroxytryptamine receptor 1E (Homo sapiens) (UniProt P28566); assay: Displacement of [3H]-5-HT from human 5HT1E stably expressed in HEK cell membranes at 10 uM incubated for 90 mins under dark condition by scintillation counting analysis relative to control
5-hydroxytryptamine receptor 1E (Homo sapiens), sequence (P28566 whole entry): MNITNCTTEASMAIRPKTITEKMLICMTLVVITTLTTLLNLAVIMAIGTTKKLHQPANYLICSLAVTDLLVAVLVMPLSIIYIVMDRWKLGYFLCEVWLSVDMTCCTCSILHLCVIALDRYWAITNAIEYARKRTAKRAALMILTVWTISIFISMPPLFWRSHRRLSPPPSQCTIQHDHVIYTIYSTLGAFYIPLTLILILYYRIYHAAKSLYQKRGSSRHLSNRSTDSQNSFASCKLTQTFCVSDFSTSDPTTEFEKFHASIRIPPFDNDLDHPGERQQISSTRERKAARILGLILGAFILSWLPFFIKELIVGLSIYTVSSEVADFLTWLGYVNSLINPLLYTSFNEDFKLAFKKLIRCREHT

[6] = biological target: Delta-type opioid receptor (Homo sapiens) (UniProt P41143); assay: Displacement of [3H]-DADLE from human delta opioid receptor stably expressed in HEK cell membranes at 10 uM incubated for 90 mins under dark condition by scintillation counting analysis relative to control
[7] = biological target: D(1A) dopamine receptor (Homo sapiens) (UniProt P21728); assay: Displacement of [3H]-SCH23390 from human dopamine D1 receptor transiently expressed in HEKT cell membranes at 10 uM incubated for 90 mins under dark condition by scintillation counting analysis relative to control
[8] = Cmax in Sprague-Dawley rat at 10 mg/kg, iv; format: ADME, organism-based; set-up: dose 10 mg/kg, route intravenous; conditions: in vivo; in short: as §1
[9] = biological target: CYP2C19 (Homo sapiens, UniProt P33261); assay: Inhibition of CYP2C19 (unknown origin) at 10 uM relative to control; format: ADME
CYP2C19, sequence (P33261 whole entry, canonical isoform): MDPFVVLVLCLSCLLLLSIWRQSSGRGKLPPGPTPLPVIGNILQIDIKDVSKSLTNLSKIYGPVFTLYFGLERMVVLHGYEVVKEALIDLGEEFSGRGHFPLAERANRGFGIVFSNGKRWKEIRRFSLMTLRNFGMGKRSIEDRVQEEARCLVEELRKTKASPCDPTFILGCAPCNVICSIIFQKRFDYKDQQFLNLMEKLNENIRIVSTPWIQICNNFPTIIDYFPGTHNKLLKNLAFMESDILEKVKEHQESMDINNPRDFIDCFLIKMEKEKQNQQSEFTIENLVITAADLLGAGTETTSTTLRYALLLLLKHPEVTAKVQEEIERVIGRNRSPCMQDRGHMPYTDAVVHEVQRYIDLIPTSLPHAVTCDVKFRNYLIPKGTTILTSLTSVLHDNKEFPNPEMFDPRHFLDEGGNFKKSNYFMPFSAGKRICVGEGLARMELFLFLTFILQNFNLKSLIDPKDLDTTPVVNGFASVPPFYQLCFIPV
In short: (§2)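 Each CYP isoform inhibition assay run with test compound at 10 µM; reported as percent inhibition.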

[10] = biological target: T1, Sodium-dependent noradrenaline transporter (Homo sapiens, UniProt P23975); assay: Displacement of [3H]-nisoxetine from human NET stably expressed in HEK cell membranes incubated for 90 mins under dark condition by scintillation counting analysis
T1 sequence (P23975 whole entry): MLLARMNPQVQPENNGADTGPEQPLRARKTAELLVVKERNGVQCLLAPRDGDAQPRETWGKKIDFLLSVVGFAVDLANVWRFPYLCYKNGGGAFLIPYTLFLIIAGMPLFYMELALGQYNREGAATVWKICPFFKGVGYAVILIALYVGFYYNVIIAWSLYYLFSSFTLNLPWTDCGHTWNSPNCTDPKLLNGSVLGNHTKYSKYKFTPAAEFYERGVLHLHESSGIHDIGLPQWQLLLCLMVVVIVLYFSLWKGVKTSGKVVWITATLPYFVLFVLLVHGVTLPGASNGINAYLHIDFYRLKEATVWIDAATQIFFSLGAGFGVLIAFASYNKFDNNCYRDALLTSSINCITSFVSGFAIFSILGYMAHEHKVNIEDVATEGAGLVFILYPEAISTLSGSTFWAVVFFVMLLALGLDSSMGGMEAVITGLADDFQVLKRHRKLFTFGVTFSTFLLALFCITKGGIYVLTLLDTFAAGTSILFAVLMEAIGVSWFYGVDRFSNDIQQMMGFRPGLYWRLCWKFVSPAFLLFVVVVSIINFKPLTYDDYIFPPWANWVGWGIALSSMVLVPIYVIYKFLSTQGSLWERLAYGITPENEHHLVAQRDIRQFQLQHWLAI
In short: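 Radioligand competition isotherms for human NET; IC50 from non-linear regression, converted to Ki via the Cheng-Prusoff equation; Ki averaged over repeated experiments.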

[11] = Ratio of drug level in brain to plasma in Sprague-Dawley rat at 10 mg/kg, iv after 1 hr; format: ADME, organism-based
In short: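 Male Sprague-Dawley rats, n = 3/group, given 10 mg/kg iv in 10% DMSO:90% HP-β-CD. Brain and plasma collected at 0.25 and 1 h after dosing. Brain concentration (ng/g) divided by plasma concentration (ng/mL); mean ± SEM.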

[12] = biological target: Sodium-dependent serotonin transporter (Homo sapiens) (UniProt P31645); assay: Displacement of [3H]-citalopram from human SERT stably expressed in HEK cell membranes at 10 uM incubated for 90 mins under dark condition by scintillation counting analysis relative to control
Sodium-dependent serotonin transporter (Homo sapiens), sequence (P31645 whole entry, looked up): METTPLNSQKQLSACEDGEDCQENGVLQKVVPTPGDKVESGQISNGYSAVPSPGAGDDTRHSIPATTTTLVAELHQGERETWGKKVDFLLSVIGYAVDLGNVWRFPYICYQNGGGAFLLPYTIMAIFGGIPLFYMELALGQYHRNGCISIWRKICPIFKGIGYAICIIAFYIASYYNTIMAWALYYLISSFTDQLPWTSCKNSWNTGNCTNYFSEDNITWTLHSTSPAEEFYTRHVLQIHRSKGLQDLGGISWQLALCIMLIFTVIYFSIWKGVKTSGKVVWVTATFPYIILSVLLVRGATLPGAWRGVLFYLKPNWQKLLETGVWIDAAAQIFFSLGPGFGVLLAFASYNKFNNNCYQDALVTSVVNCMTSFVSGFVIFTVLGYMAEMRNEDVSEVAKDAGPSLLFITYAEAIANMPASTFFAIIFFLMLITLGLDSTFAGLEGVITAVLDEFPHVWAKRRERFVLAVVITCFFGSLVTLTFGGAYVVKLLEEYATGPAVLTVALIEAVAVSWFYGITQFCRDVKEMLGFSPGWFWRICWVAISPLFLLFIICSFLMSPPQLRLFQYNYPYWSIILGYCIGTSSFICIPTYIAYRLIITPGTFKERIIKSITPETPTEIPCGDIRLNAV

[13] = biological target: Cannabinoid receptor 2 (Homo sapiens) (UniProt P34972); assay: Displacement of [3H]-CP55940 from human CB2 receptor expressed in HEK-Flp-In cell membranes at 10 uM incubated for 90 mins under dark condition by scintillation counting analysis relative to control
[14] = Cmax in Sprague-Dawley rat at 20 mg/kg, po; format: ADME, organism-based; set-up: dose 20 mg/kg, route oral; conditions: in vivo; in short: as §1
[15] = biological target: 5-hydroxytryptamine receptor 3A (Homo sapiens) (UniProt P46098); assay: Displacement of [3H]-LY278584 from human 5HT3R transiently expressed in HEKT cell membranes at 10 uM incubated for 90 mins under dark condition by scintillation counting analysis relative to control
5-hydroxytryptamine receptor 3A (Homo sapiens), sequence (P46098 whole entry): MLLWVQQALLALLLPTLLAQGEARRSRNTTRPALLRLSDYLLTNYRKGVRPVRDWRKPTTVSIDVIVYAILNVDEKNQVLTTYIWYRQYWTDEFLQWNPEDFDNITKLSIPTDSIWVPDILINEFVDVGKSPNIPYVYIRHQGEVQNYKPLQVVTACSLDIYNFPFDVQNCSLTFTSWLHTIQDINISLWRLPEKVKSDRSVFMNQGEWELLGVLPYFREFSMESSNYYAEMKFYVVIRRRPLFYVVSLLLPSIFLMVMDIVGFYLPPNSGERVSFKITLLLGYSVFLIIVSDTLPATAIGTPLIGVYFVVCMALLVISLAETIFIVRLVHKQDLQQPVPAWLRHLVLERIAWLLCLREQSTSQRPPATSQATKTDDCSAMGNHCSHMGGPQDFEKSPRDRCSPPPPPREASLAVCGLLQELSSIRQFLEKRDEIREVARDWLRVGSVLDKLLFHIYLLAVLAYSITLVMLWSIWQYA

[16] = biological target: Sodium-dependent dopamine transporter (Homo sapiens) (UniProt Q01959); assay: Displacement of [3H]-WIN35428 from human DAT expressed in HEK cell membranes at 10 uM incubated for 90 mins under dark condition by scintillation counting analysis relative to control
[17] = biological target: D(4) dopamine receptor (Homo sapiens) (UniProt P21917); assay: Displacement of [3H]-N-methylspiperone from human dopamine D4 receptor stably expressed in HEK cell membranes at 10 uM incubated for 90 mins under dark condition by scintillation counting analysis relative to control
[18] = biological target: CYP2D6 (Homo sapiens, UniProt P10635); assay: Inhibition of CYP2D6 (unknown origin) at 10 uM relative to control; format: ADME; in short: as §2
CYP2D6, sequence (P10635 whole entry): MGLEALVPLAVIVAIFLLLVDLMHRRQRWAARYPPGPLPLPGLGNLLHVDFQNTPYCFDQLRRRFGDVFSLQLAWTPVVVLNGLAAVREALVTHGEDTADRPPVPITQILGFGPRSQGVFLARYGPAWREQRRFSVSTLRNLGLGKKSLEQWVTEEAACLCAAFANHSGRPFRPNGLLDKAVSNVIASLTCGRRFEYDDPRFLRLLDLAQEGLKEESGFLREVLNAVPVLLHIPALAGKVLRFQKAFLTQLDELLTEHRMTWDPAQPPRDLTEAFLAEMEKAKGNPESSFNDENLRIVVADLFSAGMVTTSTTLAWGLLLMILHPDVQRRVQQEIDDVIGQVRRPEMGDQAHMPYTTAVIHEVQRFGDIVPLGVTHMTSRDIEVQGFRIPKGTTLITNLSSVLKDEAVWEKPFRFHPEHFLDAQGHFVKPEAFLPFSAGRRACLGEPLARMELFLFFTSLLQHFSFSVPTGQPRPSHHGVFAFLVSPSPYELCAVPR

[19] = biological target: 5-hydroxytryptamine receptor 1D (Homo sapiens) (UniProt P28221); assay: Displacement of [3H]-GR125743 from human 5HT1D transiently expressed in HEKT cell membranes at 10 uM incubated for 90 mins under dark condition by scintillation counting analysis relative to control
5-hydroxytryptamine receptor 1D (Homo sapiens), sequence (P28221 whole entry): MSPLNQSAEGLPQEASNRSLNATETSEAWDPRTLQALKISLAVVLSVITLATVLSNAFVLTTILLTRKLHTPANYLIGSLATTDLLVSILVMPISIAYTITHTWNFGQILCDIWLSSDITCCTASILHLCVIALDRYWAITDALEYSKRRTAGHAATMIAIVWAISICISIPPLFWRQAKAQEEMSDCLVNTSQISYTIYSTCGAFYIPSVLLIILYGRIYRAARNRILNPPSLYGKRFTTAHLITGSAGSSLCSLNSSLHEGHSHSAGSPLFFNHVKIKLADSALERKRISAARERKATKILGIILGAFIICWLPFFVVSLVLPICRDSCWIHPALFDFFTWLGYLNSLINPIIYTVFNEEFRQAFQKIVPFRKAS

[20] = biological target: CYP1A2 (Homo sapiens, UniProt P05177); assay: Inhibition of CYP1A2 (unknown origin) at 10 uM relative to control; format: ADME; in short: as §2
[21] = biological target: CYP3A4 (Homo sapiens, UniProt P08684); assay: Inhibition of CYP3A4 (unknown origin) at 10 uM relative to control; format: ADME; in short: as §2
CYP3A4, sequence (P08684 whole entry): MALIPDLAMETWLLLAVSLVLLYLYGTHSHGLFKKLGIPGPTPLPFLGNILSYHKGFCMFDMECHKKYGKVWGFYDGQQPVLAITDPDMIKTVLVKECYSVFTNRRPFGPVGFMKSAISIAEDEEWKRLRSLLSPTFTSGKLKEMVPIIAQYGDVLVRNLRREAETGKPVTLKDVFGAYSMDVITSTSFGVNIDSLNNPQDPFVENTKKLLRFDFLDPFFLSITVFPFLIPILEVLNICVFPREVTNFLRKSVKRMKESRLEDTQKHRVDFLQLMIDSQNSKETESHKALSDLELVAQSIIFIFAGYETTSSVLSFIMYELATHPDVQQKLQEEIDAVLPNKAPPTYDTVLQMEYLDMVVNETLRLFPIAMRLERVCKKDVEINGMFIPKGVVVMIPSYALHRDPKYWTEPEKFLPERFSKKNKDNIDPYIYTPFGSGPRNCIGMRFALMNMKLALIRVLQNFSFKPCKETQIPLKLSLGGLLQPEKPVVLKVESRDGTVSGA

[22] = tested on: Rattus norvegicus; assay: Potentiation of WAY163909-induced neurobiological activity in Sprague-Dawley rat assessed as increase in number of rat choosing WAY163909 associated lever at 2 mg/kg, ip treated 15 mins prior to WAY163909 addition and measured after 15 mins in presence of 5HT2CR antagonist SB242084 by drug discrimination test (reference value: 53%); format: functional
In short: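 Two-lever FR20 drug discrimination in male Sprague-Dawley rats (n = 13) trained on WAY163909 0.75 mg/kg ip versus saline. SB242084 (0.5 mg/kg ip) given 15 min before WAY163909. Test compound (2 mg/kg ip) given 15 min before WAY163909 (0.5 mg/kg ip). Rats placed in chambers 15 min after WAY163909. Read-out is the percentage of rats choosing the WAY163909 lever.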

[23] = biological target: D(3) dopamine receptor (Homo sapiens) (UniProt P35462); assay: Displacement of [3H]-N-methylspiperone from dopamine D3 receptor (unknown origin) at 10 uM incubated for 90 mins under dark condition by scintillation counting analysis relative to control
D(3) dopamine receptor (Homo sapiens), sequence (P35462 whole entry): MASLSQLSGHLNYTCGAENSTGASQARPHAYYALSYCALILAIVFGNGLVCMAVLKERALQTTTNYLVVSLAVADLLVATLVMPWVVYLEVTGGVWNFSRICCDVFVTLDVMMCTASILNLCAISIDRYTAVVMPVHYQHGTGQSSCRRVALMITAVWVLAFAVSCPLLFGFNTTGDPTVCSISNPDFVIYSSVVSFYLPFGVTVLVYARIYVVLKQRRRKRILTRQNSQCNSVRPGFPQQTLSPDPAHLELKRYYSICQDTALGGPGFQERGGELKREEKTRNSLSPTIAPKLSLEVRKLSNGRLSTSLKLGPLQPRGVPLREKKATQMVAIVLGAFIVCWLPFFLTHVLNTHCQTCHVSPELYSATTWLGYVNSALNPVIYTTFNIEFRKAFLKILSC

[24] = biological target: T1, Sodium-dependent noradrenaline transporter; assay: Displacement of [3H]-nisoxetine from human NET stably expressed in HEK cell membranes at 10 uM incubated for 90 mins under dark condition by scintillation counting analysis relative to control
[25] = biological target: CYP2C9 (Homo sapiens, UniProt P11712); assay: Inhibition of CYP2C9 (unknown origin) at 10 uM relative to control; format: ADME; in short: as §2
[26] = tested on: Rattus norvegicus; assay: Potentiation of WAY163909-induced neurobiological activity in Sprague-Dawley rat assessed as increase in number of rat choosing WAY163909 associated lever at 1 mg/kg, ip treated 15 mins prior to WAY163909 addition and measured after 15 mins by drug discrimination test (reference value: 53%); format: functional

`O=C(NC[C@H](O)CO)[C@@H]1C[C@H](c2ccccc2)CCN1` (mixture of isomers) gave an AUC [1] of 3065.6 ng·h/mL, an inhibition [2] of -7.6% and a Vdss [3] of 70.6 L/kg. It also gave an inhibition [4] of 14.5%, an inhibition [5] of 6.3% and an inhibition [6] of -6.1%. For the same molecule, the inhibition [7] was 9.7%, the Cmax [8] was 2408.6 ng/mL and the inhibition at 10 µM [9] was 0%. For the same molecule, the Ki [10] was 2500 nM, the BPR [11] was 0.11 and the inhibition [12] was 47.5%. The inhibition [13] was 30.6%, the Cmax [14] was 411.3 ng/mL and the inhibition [15] was 22.3%. For the same molecule, the inhibition [16] was 40.8%, the inhibition [17] was -9.3% and the inhibition at 10 µM [18] was 1.9%. For the same molecule, the inhibition [19] was 15.3%, the inhibition at 10 µM [20] was 11.8% and the inhibition at 10 µM [21] was 0%. For the same molecule, the Activity [22] was 0%, the inhibition [23] was 19.4% and the inhibition [24] was 74.4%. It also gave an inhibition at 10 µM [25] of 0% and an Activity [26] of 77%.
